Measurements published in ChEMBL document CHEMBL1139439, “Folate-synthesizing enzyme system as target for development of inhibitors and inhibitor combinations against Candida albicans-synthesis and biological activity of new 2,4-diaminopyrimidines and 4'-substituted 4-aminodiphenyl sulfones” (J Med Chem, 2004).
≈ marks a conversion by molar mass, not a printed value.

Columns and labels:
[1] = target: T1, Dihydrofolate reductase (Candida albicans, UniProt P22906); assay: Inhibitory activity against cell free dihydrofolate reductase (DHFR) from Candida albicans; conditions: read-out: I50
T1 sequence (P22906 whole entry): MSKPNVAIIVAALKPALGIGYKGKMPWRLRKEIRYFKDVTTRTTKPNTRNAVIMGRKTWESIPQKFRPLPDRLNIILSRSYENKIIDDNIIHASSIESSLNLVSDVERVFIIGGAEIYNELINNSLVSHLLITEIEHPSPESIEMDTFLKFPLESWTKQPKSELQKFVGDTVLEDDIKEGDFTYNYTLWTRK

[2] = system: Nakaseomyces glabratus; assay: Inhibitory effect on Candida glabrata YEM75 WT Strain; assay type: functional
Outline: (§1)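 For C. glabrata strains, MICs were determined by serial dilution in RPMI medium and read after 48 h. MIC is the lowest concentration giving turbidity ≤20% of the control culture.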

[3] = system: Nakaseomyces glabratus; assay: Inhibitory effect on Candida glabrata YEM88 CgCDR1 CgCDR2up Strain; assay type: functional; outline: as §1
[4] = system: Candida albicans; assay: Inhibitory effect on Candida albicans wild type YEM30 Strain; assay type: functional
Outline: (§2)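 MICs were determined by serial dilution in RPMI medium. MIC is the lowest concentration giving culture turbidity ≤20% of the control culture.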

[5] = system: Nakaseomyces glabratus; assay: Inhibitory effect on Candida glabrata YEM216 pCDR1pCDR2pBEN YEM75 WT Strain; assay type: functional; outline: as §1
[6] = system: Candida albicans; assay: Inhibitory effect on Candida albicans YEM27 quad deletion Strain; assay type: functional; outline: as §2
[7] = system: Candida albicans; assay: Inhibitory effect on Candida albicans wild type YEM14 Strain; assay type: functional; outline: as §2
[8] = system: Candida albicans; assay: Inhibitory effect on Candida albicans YEM13 BENup Strain; assay type: functional; outline: as §2
[9] = system: Candida albicans; assay: Inhibitory effect on Candida albicans YEM12 Strain; assay type: functional; outline: as §2
[10] = system: Candida albicans; assay: Inhibitory effect on Candida albicans YEM15 CDR1CDR2up Strain; assay type: functional; outline: as §2
[11] = target: T2, Dihydrofolate reductase (Rattus norvegicus, UniProt Q920D2); assay: (§3) Inhibitory activity against cell free dihydrofolate reductase (DHFR) from rat; conditions: read-out: I50
T2 sequence (Q920D2 whole entry): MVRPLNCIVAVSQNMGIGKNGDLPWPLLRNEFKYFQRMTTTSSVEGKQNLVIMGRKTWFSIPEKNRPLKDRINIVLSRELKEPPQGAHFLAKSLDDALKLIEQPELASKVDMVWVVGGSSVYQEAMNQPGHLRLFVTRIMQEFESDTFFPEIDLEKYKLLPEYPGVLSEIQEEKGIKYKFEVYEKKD
Outline: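 Commercially sourced rat DHFR was preincubated 5 min at 25 °C with 0.1 mM NADPH and varying inhibitor in 0.1 M Tris, pH 7.24. The reaction was started with 0.03 mM dihydrofolate and followed as the fall in absorbance at 340 nm over time. I50 was taken as the inhibitor concentration halving reaction velocity, fitted by nonlinear regression.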

[12] = target: T2, Dihydrofolate reductase; assay: as §3; conditions: read-out: I50; remark: listed apart in the source
[13] = system: Nakaseomyces glabratus; assay: IInhibitory effect on Candida glabrata YEM75 WT Strain; assay type: functional; outline: as §1

Compound | IC50 [1] [nM] | MIC [2] [µg/mL] | MIC [3] [µg/mL] | MIC [4] [µg/mL] | MIC [5] [µg/mL] | MIC [6] [µg/mL] | MIC [7] [µg/mL] | MIC [8] [µg/mL] | MIC [9] [µg/mL] | MIC [10] [µg/mL] | IC50 [11] [nM] | IC50 [12] [nM] | MIC [13] [µg/mL]
COc1cc(OC)cc(N2C3CCC2CC(c2cnc(N)nc2N)C3)c1 (configuration not stated) | 26 | 4 (≈ 11.3 µM) | 32 (≈ 90 µM) | 32 (≈ 90 µM) | 4 (≈ 11.3 µM) | 1 (≈ 2.81 µM) | 64 (≈ 180 µM) | > 64 | 16 (≈ 45 µM) | > 64 | 84 |  | 
COc1cc(Cc2cnc(N)nc2N)ccc1OCCNc1ccc(S(=O)(=O)c2ccc(N)cc2)cc1 | 340 |  | > 64 | > 64 | > 64 | > 64 | > 64 | > 64 | > 64 | > 64 |  | 7230 | > 64
